TAAR1 antag: human TAAR1 antagonists, primary screen, Fluo-8 calcium fluorescence, CHO RD-HGA16 cells | Trace amine-associated receptor 1 (Homo sapiens), Q96RJ0 | antagonist | inhibition, % at 3 µM | 360,000 compounds, 1.5% hits;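 active = inhibition above a per-plate cutoff, the mean inhibition of test compounds on that plate plus 3 SD, cut at about 49% in these data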
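test system = CHO RD-HGA16 cells bearing hTAAR1 | replication = singlicate | controls = DMSO-only wells and EC80 β-PEA-stimulated wells | reagent = EC80 β-phenethylamine stimulus | read-out basis = percent inhibition of PEA-evoked calcium signal, max/basal emission ratio | schedule = seeding 17-24 h prior, 75-min 37 °C, 30-min RT dye loading | signal = kinetic Fluo-8 calcium fluorescence measurement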
CHO parental Ca: ATP-evoked calcium signal inhibitors, parental CHO, primary screen, counter-screen for OX1R antagonist project, cell-based, fluorescence, Fluo-8 calcium dye. parental CHO-K1, ATP-induced calcium, Fluo-8 fluorescence. inhibition, % at 5.6 µM. 330,000 compounds, 0.63% hits;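 active = inhibition above that plate's mean sample inhibition plus 3 SD, cut at about 26% in these data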
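material = parental CHO cells | also added = ATP as calcium-mobilizing challenge | dosing = single point at 5.6 µM | detection = intracellular calcium via Fluo-8 no-wash fluorescent dye | read-out = % inhibition | benchmarks = low control ATP plus DMSO, high control DMSO only | repeats = one well per compound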
OX1R antag-1: antagonists of human orexin 1 receptor (OX1R); Orexin/Hypocretin receptor type 1 (Homo sapiens), O43613; 330,000 compounds, 1.8% hits; AID 485270, 2010; inhibition, % at 6.6 µM; OX1R-expressing cells, FRET antagonist read-out; in the data active = inhibition mostly above about 38%, no sharp cut-off; inactive = mostly below about 40%
Target sequence (O43613 whole entry, looked up): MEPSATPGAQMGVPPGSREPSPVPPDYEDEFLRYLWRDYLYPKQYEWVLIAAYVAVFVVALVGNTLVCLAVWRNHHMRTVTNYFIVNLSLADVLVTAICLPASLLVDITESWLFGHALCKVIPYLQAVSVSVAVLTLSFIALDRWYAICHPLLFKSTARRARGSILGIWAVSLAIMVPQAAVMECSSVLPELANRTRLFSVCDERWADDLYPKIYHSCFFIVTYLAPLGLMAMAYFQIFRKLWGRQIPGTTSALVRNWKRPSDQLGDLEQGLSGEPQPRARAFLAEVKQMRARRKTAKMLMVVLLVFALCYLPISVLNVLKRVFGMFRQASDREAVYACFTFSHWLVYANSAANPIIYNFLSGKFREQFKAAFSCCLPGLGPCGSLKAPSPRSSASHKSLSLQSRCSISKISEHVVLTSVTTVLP
GPR7 antagonist: GPR7 receptor antagonists, primary screen, cell-based, fluorescence, single concentration | 290,000 compounds, 1.1% hits | inhibition, % at 4.4 µM | AID 1861, 2009 | Neuropeptides B/W receptor type 1 (Homo sapiens), P48145 | GPR7-expressing cells, fluorescence antagonist assay; in the data active = inhibition above about 16%, passing the limit was not always enough;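 also: cells stimulated with the agonist NPW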
TAAR1 agonist: human TAAR1 agonists, primary screen, Fluo-8 calcium fluorescence, CHO RD-HGA16 cells; Trace amine-associated receptor 1 (Homo sapiens), Q96RJ0; vehicle wells 0%, saturating PEA agonist 100%; activation, % at 3 µM; 360,000 compounds, 0.99% hits;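 active = activation above the mean activation of all test compounds in the run plus 3 SD, cut at about 38% in these data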
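System: CHO-derived RD-HGA16 cells with stable Gα16 and human TAAR1. Times: 17-24 h plating, Fluo-8 75 min 37 °C, 30 min RT. Measured by: calcium-sensitive Fluo-8 signal, excitation 470-495, emission 515-575 nm. Read-out basis: % activation relative to PEA EC100 response. Control set: DMSO and PEA EC100. Repeats: no replicates (n 1).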
OX1R antag-2: OX1R (HCRTR1) antagonists, primary screen, fluorescence, CHO/OX1R cells, Fluo-8 calcium, orexin A; 330,000 compounds, 0.43% hits; AID 434989, 2010; inhibition, % at 5 µM; Orexin/Hypocretin receptor type 1 (Homo sapiens), O43613; Fluo-8 calcium fluorescence;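 active = inhibition above its plate's threshold, mean inhibition of all tested compounds on the plate plus 3 SD, cut at about 37% in these data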
OX1R Ca confirm: OX1R (HCRTR1) antagonists, confirmation, fluorescence, CHO/OX1R cells, Fluo-8 calcium, orexin A. shares compounds with OX1R antag-2. orexin A calcium Fluo-8 fluorescence. inhibition, % at 5 µM. 1,100 compounds, 38% hits; in the data active = inhibition above about 29%
CHO Ca counter: ATP-evoked calcium inhibition in parental CHO, counter-screen for OX1R antagonist project, cell-based, fluorescence, CHO-K1, triplicate; shares compounds with OX1R antag-2; ATP-induced calcium, Fluo-8 fluorescence; inhibition, % at 5.6 µM; 1,100 compounds, 9.3% hits; AID 492965, 2010;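 active = inhibition above a per-plate limit, the mean inhibition of that plate's test compounds plus 3 SD, cut at about 25% in these data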
Each line names hits and unclear results; the compound was inactive in the other large screens (follow-up assays come after a bar, where shown). Sampled rows, rich in hits. Any-hit rate of the full collection: about 4.6%.

CCn1c(/C=C2\C(=O)N(C)c3ccccc32)nc2ccccc2c1=O	none
CCOC(=O)CN1C(=O)NC(C)(c2ccc(OC(F)F)cc2)C1=O (stereo not drawn)	none
O=C(Nc1ccc(N2CCCCC2)c(Cl)c1)c1ccc(N2CCOCC2)c([N+](=O)[O-])c1	none
CC1CCC(C#N)(N(C)C(=O)CSc2nnc(C3CC3)n2C2CC2)CC1 (stereo not drawn)	none (no result: GPR7 antagonist)
COc1n[nH]c(C(=O)Nc2cc(Cl)ccc2Cl)c1[N+](=O)[O-]	none
CC(=O)c1ccc(N2CCN(C(=S)Nc3ccccc3)CC2)cc1	none
COc1ccc(S(=O)(=O)N2CCCCC2)cc1NC(=O)Cn1cnc2c1c(=O)n(C)c(=O)n2C	none (no result: GPR7 antagonist)
COC(=O)Cc1nnn2c1[C@H](C)[C@H](c1cccc(OC)c1OC)OCC2	none (no result: CHO parental Ca, OX1R antag-1, GPR7 antagonist, OX1R antag-2)
C[C@@H]1ON(C)[C@H]2C[C@H]3c4[nH]c5c(-c6ccccc6)cccc5c4CCN3C[C@@H]12	none (no result: CHO parental Ca, OX1R antag-1, GPR7 antagonist, OX1R antag-2)
CCc1cccc2cc3c(N)c(C(=O)Nc4ccc(S(=O)(=O)N5CCCC5)cc4)sc3nc12	TAAR1 antag 65 | OX1R Ca confirm inactive | CHO Ca counter inactive
O=c1[nH]nc(Cc2ccc(-c3ccccc3Cl)o2)c2ccccc12	OX1R antag-2 47 | OX1R Ca confirm inactive | CHO Ca counter inactive
N#Cc1nc(COc2ccccc2)oc1NCCN1CCOCC1	none
CCN(CC)Cc1cc(NC2=NS(=O)(=O)c3ccccc32)ccc1OC(=O)c1ccccc1	none
C[C@H](CO)N1C[C@H](C)[C@@H](CN(C)S(=O)(=O)c2ccc(F)cc2)Oc2c(NS(=O)(=O)c3ccccc3)cccc2C1=O	none (no result: GPR7 antagonist)
CCOc1ccccc1NC(=O)C1CCCN(S(=O)(=O)c2cccc3nsnc23)C1 (stereo not drawn)	none
NNC(=S)Nc1cccc(-c2n[nH]c(=S)o2)c1	none
NNC(=O)c1cc2c(N3CCC(Cc4ccccc4)CC3)ncnc2s1	none | OX1R Ca confirm inactive | CHO Ca counter inactive
Cc1ccc(S(=O)(=O)N(C)c2ccc(OC(=O)c3cccs3)cc2)cc1	none (no result: GPR7 antagonist) | OX1R Ca confirm inactive | CHO Ca counter inactive
COc1ccc(Cl)cc1NC(=O)c1[nH]nc(OC)c1[N+](=O)[O-]	OX1R antag-2 105 | OX1R Ca confirm inactive | CHO Ca counter inactive
CC(=O)c1cn(CCOc2ccc(F)cc2)c2ccccc12	OX1R antag-2 48 | OX1R Ca confirm inactive | CHO Ca counter inactive
Cc1cccc(NC(=S)NCc2ccccc2Cl)c1C	OX1R antag-2 66 | OX1R Ca confirm inactive | CHO Ca counter inactive
CC(C)(C)c1ccc(CC(=O)N2CCC2(C)C(=O)NS(=O)(=O)c2ccc(C#N)cc2)cc1 (stereo not drawn)	none (no result: CHO parental Ca, OX1R antag-1, GPR7 antagonist, OX1R antag-2)
C#Cc1cccc(Nc2nc(NC(C)C)nc3ccsc23)c1	none (no result: CHO parental Ca, OX1R antag-1, GPR7 antagonist, OX1R antag-2)
CCOC(=O)c1csc(Nc2nc3ccc(F)cc3s2)n1	none | OX1R Ca confirm inactive | CHO Ca counter 26
COC(=O)[C@@H]1C(c2c(OC)cc(OC)cc2OC)=NO[C@H]1C(=O)OC	none
O=C(Nc1nc(-c2ccccc2)c(C(=O)c2ccccc2)s1)c1ccc(S(=O)(=O)N2CCCC2)cc1	none
O=C(NCC(=O)N1CCOCC1)c1ccc(Cl)c(Cl)c1	none (no result: GPR7 antagonist)
N#C/C(=N\Nc1ccc(Cl)cc1)C(=N)N1CCCCCC1	none | OX1R Ca confirm inactive | CHO Ca counter inactive

Assay outcomes: PubChem BioAssay, The Scripps Research Institute Molecular Screening Center
